# Screening results as filed in PubChem.
# Shown are actives, neighbours in structure and some others; about 4.4% of the full set was active somewhere.
# HTR2A ag = mouse Htr2a agonists via beta-arrestin recruitment, primary screen, cell-based, luminescence; 5-hydroxytryptamine receptor 2A (Mus musculus), P35363; CHO-K1 mHTR2A beta-arrestin complementation; percent of 30 µM serotonin response; activation, % at 7.6 µM; 0.66% of 360,000 active; AID 624169, 2012;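 active = activation above a run cutoff, the mean activation of all tested compounds plus 3 SD, cut at about 14% in these data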
# AHR act = AHR activators, primary screen, cell-based, luminescence, luciferase reporter, human | Aryl hydrocarbon receptor (Homo sapiens), P35869 | AHR-responsive luciferase reporter cells | activation, % at 5 µM | 2.5% of 320,000 active | AID 2796, 2010; in the data active = activation above about 47%
# Target sequence (P35869 whole entry, looked up): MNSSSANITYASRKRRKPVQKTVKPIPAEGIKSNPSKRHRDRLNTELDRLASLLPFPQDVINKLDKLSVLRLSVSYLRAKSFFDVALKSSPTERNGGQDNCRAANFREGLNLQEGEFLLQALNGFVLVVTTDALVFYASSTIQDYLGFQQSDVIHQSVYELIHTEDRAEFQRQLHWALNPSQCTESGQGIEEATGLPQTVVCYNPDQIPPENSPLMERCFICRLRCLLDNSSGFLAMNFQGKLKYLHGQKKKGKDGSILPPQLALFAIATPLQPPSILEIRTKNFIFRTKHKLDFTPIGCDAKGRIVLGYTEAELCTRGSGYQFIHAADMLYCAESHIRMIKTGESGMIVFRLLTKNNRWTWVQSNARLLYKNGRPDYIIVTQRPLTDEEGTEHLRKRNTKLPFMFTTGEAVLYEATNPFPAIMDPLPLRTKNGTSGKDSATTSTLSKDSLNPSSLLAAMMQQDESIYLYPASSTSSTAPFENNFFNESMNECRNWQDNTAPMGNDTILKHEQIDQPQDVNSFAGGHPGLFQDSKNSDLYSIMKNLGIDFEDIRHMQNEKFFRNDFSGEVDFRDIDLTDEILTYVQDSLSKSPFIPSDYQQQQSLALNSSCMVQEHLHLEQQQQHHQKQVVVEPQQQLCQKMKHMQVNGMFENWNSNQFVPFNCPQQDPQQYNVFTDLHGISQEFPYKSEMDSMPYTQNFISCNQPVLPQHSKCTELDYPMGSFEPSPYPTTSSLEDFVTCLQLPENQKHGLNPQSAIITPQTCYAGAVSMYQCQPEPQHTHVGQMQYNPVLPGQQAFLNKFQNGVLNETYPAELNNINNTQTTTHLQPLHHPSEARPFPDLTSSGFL
# Tb MetRS inh = T. brucei MetRS inhibitors, primary screen, biochemical, luminescence. inhibition, % at 11.9 µM. AID 624268, 2012. 0.4% of 360,000 active. purified T. brucei MetRS, ATP depletion, Kinase-Glo luminescence. methionyl-tRNA synthetase (Trypanosoma brucei brucei);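 active = inhibition above a per-plate cutoff of the control wells' mean inhibition plus 3 SD, cut at about 5.5% in these data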
#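 Test system – parasite MetRS enzyme · Reagent – substrates ATP, L-methionine and bulk Escherichia coli tRNA · Doses – 11.9 µM compound single dose, 0.9% DMSO · Times – 15 min enzyme-compound preincubation, 2 h reaction, 10 min detection, 25 °C · Signal – Kinase-Glo luminescence, ATP depletion format · Controls – DMSO-only wells as low control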
# bovine MsrA act = bovine MsrA enzyme activators, primary screen, biochemical, absorbance, HTS | activation, % at 10.6 µM | AID 602163, 2012 | purified bovine MsrA, absorbance read-out | 0.3% of 360,000 active; in the data active = activation above about 7.5%
# MsrA inhibitor = bovine MsrA enzyme inhibitors, primary screen, biochemical, absorbance, HTS; purified bovine MsrA, absorbance read-out; 0.75% of 360,000 active; inhibition, % at 15.5 µM; AID 651718, 2012; in the data active = inhibition above about 4.5%
# AI-2 QS mod = Vibrio harveyi AI-2 quorum sensing modulators, primary screen, JMH597 strain, luminescence/OD600 ratio; Vibrio harveyi JMH597 AI-2 luminescence/OD600 ratio, 9 h; active compounds read low; strain lacks LuxN and CqsS sensors; 0 = neutral-control median; activity change, % at 7.5 µM; 0.4% of 300,000 active; AID 2094, 2009; in the data active = activity change below about -75%, passing the limit was not always enough;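 also: luminescence divided by OD600 gain over 9 h not by final OD600 alone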
# Tb MetRS conf = T. brucei MetRS inhibitors, confirmation, biochemical, luminescence | T. brucei MetRS enzyme, luminescence (ATP depletion) | AID 624412, 2012 | shares compounds with Tb MetRS inh | inhibition, % at 11.9 µM | 93% of 1,400 active; in the data active = inhibition above about 7%
# Jurkat cytotox = Jurkat T cell cytotoxicity, cytotoxicity control for T. brucei MetRS inhibitor project, luminescence, high throughput. shares compounds with Tb MetRS inh. Jurkat cells viability, ATP luminescence. inhibition, % at 8.3 µM. 12% of 1,400 active; in the data active = inhibition above about 15%
# TbMetRS FP orth = T. brucei MetRS inhibitors, orthogonal assay for T. brucei MetRS inhibitor project, biochemical, fluorescence polarization; shares compounds with Tb MetRS inh; purified T. brucei MetRS; inhibition, % at 11.9 µM; 44% of 1,400 active; in the data active = inhibition above about 17%
# A number is an active result; 0 = inactive; - = no result given.
SMILES,HTR2A ag,AHR act,Tb MetRS inh,bovine MsrA act,MsrA inhibitor,AI-2 QS mod,Tb MetRS conf,Jurkat cytotox,TbMetRS FP orth
COc1ccc(OCCC(=O)OCC(=O)Nc2ccc(Br)cc2)cc1,0,0,17,0,0,0,18,0,0
Cc1cc(C)n2nc(N)c(N=Nc3cccc(Cl)c3)c2n1,0,0,0,0,0,0,-,-,-
Cc1ccc(NC(=O)CCN2C(=O)C3CCCCC3C2=O)c(O)c1 (centres undefined),0,0,0,0,0,0,-,-,-
COc1cc(NC(=O)[C@H]2O[C@@H](n3cnc4c(N)ncnc43)[C@H](O)[C@@H]2O)cc(OC)c1OC,0,-,0,0,0,-,-,-,-
O=C(COc1nsnc1N1CCOCC1)Nc1ccc(Cl)cc1,0,0,11,0,0,0,23,0,0
O=C1N(Cc2cccc(Cl)c2)C[C@@H]2C[C@@H](c3c[nH]c4ccccc34)N3CCC[C@@]123,0,0,5.9,0,0,0,11,0,0
CCOc1cc(/C=C2\SC(=S)N(NS(=O)(=O)c3ccccc3)C2=O)ccc1O,0,0,9.0,0,0,0,19,0,24
CC(C)=NNc1nc2c(c(=O)n(C)c(=O)n2C)n1C,0,0,0,0,0,0,-,-,-
CCn1c(COc2ccc(Cl)cc2)nnc1SCc1nc2ccccc2[nH]1,0,0,54,0,0,0,58,0,36
CCN(C(=O)CSc1nc2ccc(Cl)cc2[nH]1)C1CCS(=O)(=O)C1 (centres undefined),0,0,5.7,0,0,-,23,0,0
O=C(NC1CCCCC1)c1ccc(-n2cncn2)c([N+](=O)[O-])c1,0,0,24,0,0,-,51,0,28
Clc1ccc(CN2CCC(c3nc4ccc(Cl)cc4[nH]3)CC2)cc1,0,0,8.4,0,0,0,17,21,0
COC(=O)[C@]12C[C@H](CC(=O)N3CCCCC3)C(=O)N(Cc3ccc4c(c3)OCO4)C1=C[C@H](C(C)(C)C)O[C@@H]2C,-,-,-,-,0,-,-,-,-
Cc1nc(Nc2ccccc2)[nH]c(=O)c1CCC(C)C,0,0,7.5,0,0,0,52,0,24
CC(Sc1ccc(Cl)cc1)C(=O)Nc1ccc2c(c1)OCO2 (centres undefined),0,0,0,0,0,0,-,-,-
O=C(c1cccnc1)N1CCN(c2ccc([N+](=O)[O-])cc2Cl)CC1,0,0,5.8,0,0,0,17,0,0
O=c1c(Cc2ccc(Cl)cc2Cl)c(O)ccn1Cc1ccc(Cl)cc1,0,0,5.9,0,0,0,16,0,0
CC(=O)NCCc1nc2ccccc2[nH]1,0,0,0,0,0,0,-,-,-
COc1ccc(CC(=O)OCC(=O)Nc2ccc(Br)cc2)cc1,0,0,11,0,0,0,31,0,25
CC(C)OCCCNc1ncnc2c1[nH]c1ccccc12,0,0,74,0,0,0,87,38,64
CN/N=C(\Cc1nc2ccccc2[nH]1)c1ccc([N+](=O)[O-])cc1,0,-,0,0,0,-,-,-,-
CCCC(=O)NC(=S)Nc1ccc(S(=O)(=O)N2CCc3ccccc32)cc1,0,0,0,0,0,0,-,-,-
CN(c1ccccc1)S(=O)(=O)c1cccc(NC(=O)c2nn(C)c(=O)c3ccccc23)c1,0,0,0,0,0,-,-,-,-
CC(C)(C)c1csc(NC(=O)CSC2=NCCS2)n1,0,0,6.0,0,0,0,0,0,0
O=C(NCC1COc2ccccc2O1)c1ccc(-n2cncn2)c([N+](=O)[O-])c1 (centres undefined),0,0,19,0,0,0,58,0,31
SMILES,HTR2A ag,AHR act,Tb MetRS inh,bovine MsrA act,MsrA inhibitor,AI-2 QS mod,Tb MetRS conf,Jurkat cytotox,TbMetRS FP orth
Cc1ccc2nc(SCC(=O)NC3CCS(=O)(=O)C3)[nH]c2c1 (centres undefined),0,0,9.7,0,0,-,37,0,0
CC(C)c1cc(Cn2c3ccccc3c(=O)n2C(C)CBr)on1 (centres undefined),0,-,0,0,0,-,-,-,-
COC(=O)N/N=C/c1ccc(-c2ccc(Cl)cc2Cl)o1,0,0,0,0,0,0,-,-,-
O=C(NCCc1nc2ccccc2[nH]1)c1cccc(Br)c1,0,0,19,0,0,0,30,0,0
Cc1cc(C)cc(NC(=O)c2ccc3nc[nH]c3c2)c1,0,0,0,0,0,0,-,-,-
NC(=O)[C@@H]1CCCNc2c(I)cc([N+](=O)[O-])cc2C(=O)N[C@@H](CO)C(=O)N[C@@H](Cc2ccc(O)cc2)C(=O)N1,0,0,7.4,0,0,0,21,0,0
Cc1ccc(OCc2nnc(SCc3nc4ccccc4[nH]3)n2Cc2ccco2)cc1,0,0,35,0,0,0,62,0,34
N#Cc1c(Nc2ccccc2)c(/C=N/N=C/c2ccccc2)c[nH]c1=O,0,0,0,0,0,0,-,-,-
c1ccc(-c2ccccc2C2Cc3nnccc3CN2)cc1 (centres undefined),-,-,-,-,0,-,-,-,-
CC(C)C[C@H]1COc2cc(Br)ccc2S(=O)(=O)N1Cc1cccc(Cl)c1,-,-,-,-,0,-,-,-,-
CN(C(=O)c1cccc(NC(=O)Cc2ccc(NC(=O)C3CCCN(S(=O)(=O)c4cccc([N+](=O)[O-])c4)C3)cc2)c1)C1CCC1 (centres undefined),0,-,0,0,0,-,-,-,-
O=C(COc1ccc([N+](=O)[O-])cc1)NCCc1nc2ccccc2[nH]1,0,0,6.9,0,0,0,12,0,0
O=C(NCc1nc2ccccc2[nH]1)C1=C[C@@H](C2CC2)C[C@@H](OCc2ccc(CO)cc2)O1,0,0,81,0,0,0,99,0,87
Brc1ccccc1-c1nnc2sc(-c3ccc4c(c3)OCCO4)nn12,0,0,0,0,0,0,-,-,-
Cc1cccc(N2CCN(C(=O)c3ccccc3SCC(=O)N3CCCC3)CC2)c1C,0,0,0,0,0,-,-,-,-
O=C(CCNC(=O)c1ccccc1)NNC(=O)c1ccc(F)cc1,0,0,0,0,0,-,-,-,-
